From article PMC3993931 (Journal of Medicinal Chemistry, 2014)

Key:
[1] = test system: colorectal tumor xenograft; details: cited from earlier work
[2] = Aqueous stability, pH 4.88; assay type: physicochemical; details: Figure 3 conditions generally, especially acidic (pH 4.88)
[3] = cited from earlier work
[4] = test system: met proto-oncogene receptor (MET); test: Immunoblot analysis for RTK; assay type: cell-based, human; details: HCT116, 24 h
In short: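 HCT116 cells were seeded at 4 × 10^5 cells/well in 6-well plates and dosed the next day with graded test-compound concentrations or 1% EtOH. After 24 h, whole-cell lysates were made in PhosphoSafe buffer, protein was quantified by BCA, and equal protein was run on 4–12% SDS-PAGE. Blots on PVDF were probed with anti-Met plus secondary antibody, with chemiluminescent detection.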

HCT116 cells = test: Cell viability assay; assay type: cell-based, human; details: for IC50: Homo sapiens, HCT-116, read-out: antiproliferative activity
In short: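 HCT116 cells (ATCC) were grown in DMEM with 10% FBS at 37 °C, 5% CO2. They were seeded at 1 × 10^4 cells/well and treated 24 h later with a range of test-compound concentrations or 1% EtOH solvent control. After 48 h, viability was read by MTT per the kit instructions.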

VEGFR2 = test: Immunoblot of xenograft tumors for RTK; assay type: in vivo, mouse; details: higher dose (0.25 mg/kg), end of efficacy study
HCT116 xenograft = test: In vivo efficacy, HCT116 xenograft mouse model

CC[C@H](C)[C@H]1C(=O)N2CCC[C@H]2C(=O)O[C@H](C(C)(C)C)C[C@@H](C)C[C@H](O)[C@H](C)C2=N[C@@H](CCC(=O)N[C@@H](Cc3ccc(OC)cc3)C(=O)N(C)[C@@H](C)C(=O)N1C)CS2 [Compound 1a, apratoxin S4]
potency and efficacy versus apratoxin A ([1]; colorectal tumor xenograft model ref 2a): greater potency and efficacy
tolerability in vivo ([1]; ref 2a): much better tolerated
relative in vitro stability [2]: somewhat less stable than 1c

CC[C@H](C)[C@H]1C(=O)N2CCC[C@H]2C(=O)O[C@H](C(C)(C)C)C[C@@H](C)C/C=C/C2=N[C@@H](CCC(=O)N[C@@H](Cc3ccc(OC)cc3)C(=O)N(C)[C@@H](C)C(=O)N1C)CS2 [apratoxin E]
activity relative to other apratoxins ([3]; ref 1c): much reduced activity

CC[C@H](C)[C@H]1C(=O)N2CCC[C@H]2C(=O)O[C@H](C(C)(C)C)C[C@@H](C)C[C@H](O)[C@H](C)C2=N[C@H](CCC(=O)N[C@@H](Cc3ccc(OC)cc3)C(=O)N(C)[C@@H](C)C(=O)N1C)CS2 [Compound 1d, Apratoxin S9]
potency in reducing MET levels [4]: picomolar (subnanomolar) potency
relative in vitro stability [2]: slightly enhanced compared with that of 1a
fold potency over the other apratoxins (HCT116 cells; all three assays (cell growth, MET levels, VEGF-A secretion)): 2–3 fold

CC[C@H](C)[C@H]1C(=O)N2CCC[C@H]2C(=O)O[C@H](C(C)(C)C)C[C@@H](C)C[C@H](O)[C@@H](C)C2=N[C@@H](CCC(=O)N[C@@H](Cc3ccc(OC)cc3)C(=O)N(C)[C@@H](C)C(=O)N1C)CS2 [Compound 34-epi-1a, apratoxin S6]
potency relative to 1a ([3]; ref 2a): same potency

CC[C@H](C)[C@H]1C(=O)N2CCC[C@H]2C(=O)O[C@H](C(C)(C)C)C[C@@H](C)C[C@H](O)C(C)(C)C2=N[C@@H](CCC(=O)N[C@@H](Cc3ccc(OC)cc3)C(=O)N(C)[C@@H](C)C(=O)N1C)CS2 [Compound 1c, Apratoxin S8]
VEGFR2 expression levels in tumors (VEGFR2): detectable reduction in VEGFR2 expression levels
tumor growth inhibition (HCT116 xenograft; 0.1 mg/kg (~2 μg/mouse) daily ip for 16 days): about 50%
effect on tumor growth (HCT116 xenograft; 0.25 mg/kg (~5 μg/mouse) daily ip for 16 days): strongly retarded the tumor growth
signs of toxicity (weight loss, abnormal behavior) (HCT116 xenograft; 0.1 and 0.25 mg/kg daily ip for 16 days): did not observe signs of toxicity
IC50 (HCT116 cells): 1 to 2 nM

CC[C@H](C)[C@H]1C(=O)N2CCC[C@H]2C(=O)O[C@H](C(C)(C)C)C[C@@H](C)C[C@H](O)CC2=N[C@@H](CCC(=O)N[C@@H](Cc3ccc(OC)cc3)C(=O)N(C)[C@@H](C)C(=O)N1C)CS2 [Compound 1b, Apratoxin S7]
relative in vitro stability [2]: somewhat less stable than 1c
IC50 (HCT116 cells): 1 to 2 nM
